Most compounds without a hit are left out; they make up all but 2% or so of the library.
Insulin prom up: MIN6 insulin promoter up-regulation; MIN6 insulin promoter-GFP reporter, high-content imaging; stronger effect = higher value; z-score at 5 µM; hit rate 0.3% among 190,000; AID 1625;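 active = z-score above 3 at 5 µM with at least 500 cells counted in the well; inconclusive = wells under 500 cells, flagged as cytotoxic or low count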
Dynein cargo inh: dynein cargo transport inhibition; 3617.4 mouse cells, GR-EGFP nuclear translocation imaging; test concentration mostly 20 µM; stimulated with dexamethasone, 1 µM; stronger effect = lower value; hit rate 0.47% among 220,000; z-score, hits read low;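 active = plate z-score of nuclear minus cytoplasmic receptor signal below a set negative limit, without overly bright fluorescence or cell loss, cut at about -3.5 in these data, passing the limit was not always enough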;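 also: z-score of nuclear minus cytoplasmic ring GR-EGFP intensity difference per well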
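Schedule: 48 h induction, then 1 h compound, then 30 min agonist, 37 °C. Buffer or medium: tetracycline-free induction medium containing charcoal-stripped FBS. Reagent: 1.0 µM final dexamethasone stimulus. Evaluation: nuclear versus cytoplasmic GR-EGFP signal, averaged per well. Signal: high-content fluorescence imaging after fixation.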
INS promoter inh: TRM-6 insulin promoter activity inhibition; inhibition, % at 2 µM; hit rate 0.9% among 130,000; AID 1273; TRM-6 cells (human fetal islet line), insulin promoter-eGFP reporter, imaging; reporter expression induced with tamoxifen;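 active = inhibition above the mean plus 3 SD, with well images judged a real hit on visual review, cut at about 60% in these data, passing the limit was not always enough; inconclusive = inhibition over the cutoff but images rejected on review; inactive = inhibition not above the cutoff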
Autophagy HCS: modulators of autophagy; MEF GFP-LC3 puncta imaging; test concentration mostly 10 µM; calls only at 10 µM (by protocol); hit rate 0.98% among 190,000; AID 463193;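 active = percentage of spot-positive cells more than 3 SD above its plate mean, without a fluorescence outlier flag or 80% toxicity; inconclusive = no clear call, values can overlap the other calls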;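 also: spot-positive cell cutoff set from DMSO-treated cells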
Dynein inh conf: dynein cargo transport inhibition, confirmation | shares compounds with Dynein cargo inh | 3617.4 GR-EGFP nuclear translocation imaging, dexamethasone-induced | calls only at 20 µM | hit rate 69% among 1,000;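 active = inhibition of receptor movement into the nucleus at or above a set limit in both runs, with normal cell brightness and cell count; inconclusive = limit reached in only one run, brightness and count normal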;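 also: dexamethasone at 1 µM final in well for 30 min; nuclear minus cytoplasmic GR-EGFP mean intensity difference in channel 2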
* = called active by the depositor; i = inactive; ? = inconclusive; . = no result given; + = active, no number.

SMILES | Insulin prom up | Dynein cargo inh | INS promoter inh | Autophagy HCS | Dynein inh conf
CC[n+]1c(/C=C2\Sc3ccccc3N2C)ccc2cccc(C)c21 | ? | -8.5* | . | ? | +
CC1=Nc2ccccc2/C1=C/c1nc(-c2ccc(C)s2)oc1O | 1.4 | -6.7 | 6 | i | ?
O=C(CCN1Cc2ccccc2C1)c1ccc2c(c1)OCCO2 | 0.05 | -3.6* | -23 | i | ?
Cc1ccc(NC(=O)Cn2c(=O)oc3ccccc32)cc1 | 0.32 | 0.1 | . | i | .
COc1ccc(CCN2CC(C(=O)Nc3cccc(C(C)=O)c3)CC2=O)cc1OC (stereo not drawn) | 0.09 | -0.24 | . | + | .
CCOC(=O)C1=C(C)NC(=O)NC1c1ccoc1 (stereo not drawn) | -0.16 | -0.55 | . | i | .
COc1ccccc1-c1nnc(Sc2nc([N+](=O)[O-])nn2C)o1 | . | -4.1* | . | i | +
CCc1ccc(NS(=O)(=O)c2cccs2)cc1 | 0.06 | -4.1 | -36 | i | i
CN1CCc2c(sc(NC(=O)c3cc4cc([N+](=O)[O-])ccc4s3)c2C(N)=O)C1 | ? | -0.22 | -242 | + | .
O=C(/C=C/c1ccco1)NC(=S)Nc1cccc([N+](=O)[O-])c1 | -0.43 | 0.068 | . | i | .
COc1cc(/C=C2/CC/C(=C/c3ccc(O)c(OC)c3)C2=O)ccc1O | 1.2 | -1 | . | . | .
CCC(=O)Nc1nc(-c2ccccc2)ns1 | . | 1.8 | 24 | i | .
O=C(c1cnn2c(C(F)(F)F)cc(-c3ccc(Br)cc3)nc12)N1CCOCC1 | 0.29 | -0.78 | 36 | i | .
O=C(Nc1ccc(S(=O)(=O)NC2=NCCCCC2)cc1)C1COc2ccccc2O1 (stereo not drawn) | -0.06 | 1.1 | . | . | .
COc1ccc(NC(=S)NNC(=O)CCn2cc([N+](=O)[O-])cn2)cc1 | -0.47 | -0.6 | 88* | i | .
COc1ccc(CNC(=O)c2ccc3c(c2)NC(=O)C(C)S3)cc1 (stereo not drawn) | -0.58 | -0.94 | . | . | .
CCOc1ccc(/C=C/[N+](=O)[O-])c2ccccc12 | -0.3 | -3.9* | 11 | i | i
CN1CCN(C2=CC3=CC(=C(C#N)C#N)CCC3CC2)CC1 (stereo not drawn) | . | -3.8* | i | + | i
O=C(CCc1nnc(CCc2c[nH]c3ccccc23)o1)NC1CCC1 | 0.1 | 0.9 | . | . | .
COc1ccc(C(=O)Cn2c(C)nc([N+](=O)[O-])c2Br)cc1 | -0.94 | -5.8* | . | . | +
CC1CCN(c2c(NCc3ccc(C(=O)N4CCc5ccccc54)cc3)c(=O)c2=O)CC1 | 1.5 | -1.1 | . | + | .
CCOC(=O)c1nc(Nc2ccc(N3CCC(C)CC3)cc2)c2ccccc2n1 | -0.81 | -0.86 | . | i | .
CC(C)=CCN1CCN(C/C(Cl)=C/c2ccccc2)CC1CCO (stereo not drawn) | 0.22 | -0.2 | . | . | .
O=c1[nH]c2ccccc2[n+]([O-])c1-c1ccccc1 | 0.37 | -0.82 | 33 | i | .
COc1cccc(-c2ccc3c(N)c(C(=O)NC4CC4)sc3n2)c1 | -0.98 | -0.52 | . | . | .
SMILES | Insulin prom up | Dynein cargo inh | INS promoter inh | Autophagy HCS | Dynein inh conf
Cc1nc(COC(=O)c2ccc(CO)cc2)cs1 | -0.5 | -0.37 | . | i | .
CCOC(=O)c1cc(-c2ccc(F)cc2)n(CC(=O)NCc2cccnc2)c1C | -0.32 | -0.043 | 36 | i | .
CCOC(=O)c1ccc(NC(=O)c2cc3ccccc3o2)cc1 | . | -0.78 | 63* | i | .
Cc1ccc2nc(Cl)c3nnnn3c2c1 | 1 | -5.2* | -147 | i | +
Cn1c(SCc2ccccc2)nnc1-c1cccs1 | 0.38 | 0.78 | 3 | i | .
O=C(Cn1cc([N+](=O)[O-])nc1[N+](=O)[O-])N1CCN(c2ccccc2)CC1 | 1.5 | -2 | . | i | .
COc1ccc(Nc2ncccc2C(=O)NCc2ccccc2)cc1 | . | 0.18 | . | i | .
Cc1nnc(SCC(=O)c2ccc(C(C)C)cc2)s1 | -0.16 | 1.1 | . | i | .
CCC(=O)OCCNc1cc(Sc2nc3ccccc3[nH]2)c2nonc2c1[N+](=O)[O-] | 0.21 | -4.9* | -37 | i | i
O=[N+]([O-])c1ccc(N/N=C/c2sc(N3CCOCC3)nc2-c2ccccc2)c(S(=O)(=O)Nc2ccc(Cl)cc2)c1 | ? | -5 | -488 | + | .
Cc1ccc(-n2ncc(Br)c(Br)c2=O)cc1 | -5 | -5.9* | -400 | + | +
COC(=O)C(=C/C(C)=C/c1cccs1)C(=O)OC | -0.45 | -4* | 33 | i | ?
O=C(/C=C/c1ccccc1[N+](=O)[O-])c1ccccc1Br | 0.35 | -3.3 | 18 | i | .
CCC1CCC(NC(=O)Nc2cccc(OC)c2)CC1 (stereo not drawn) | 0.03 | -0.58 | . | i | .
CCCC(=O)OCCNc1cc(Sc2nccn2C)c2nonc2c1[N+](=O)[O-] | 0.47 | -3.5 | 28 | i | .
O=C(NCCC1=CCCCC1)c1coc(=O)c(Br)c1 | 0.29 | -6* | 2 | i | ?
O=C1C=CC(O)(c2cc(=O)c3c(O)cc(O)cc3o2)C=C1 | ? | -6.7* | -224 | i | +
CC(=O)Nc1sc(/C(C#N)=C/c2ccc(Cl)c(Cl)c2)nc1-c1ccc(C)cc1 | . | -5.9* | -223 | ? | +
CCCCn1cnc2cc(C)c(C)cc21 | -0.23 | 1.5 | . | i | .
CC(CCCC(C)(C)O)NC(=O)c1ccc(OC2CCN(C(=O)C3CC3)CC2)cc1 (stereo not drawn) | 0.22 | 1.9 | . | i | .
CCOC(=O)c1nc(N2CCN(C(=O)OCC)CC2)c2c3c(sc2n1)CCCC3 | -0.67 | 0.35 | . | + | .
NC(=O)CSc1nnc(CSc2ncccn2)n1-c1ccccc1 | -0.06 | 0.61 | . | i | .
O=C1C=C(c2ccccc2)C(=O)N1Nc1ccccc1 | -1.3 | -1.2 | -21 | i | .
Cc1nn(C)c(C(=O)Sc2cccc(Cl)c2)c1[N+](=O)[O-] | 0.45 | -3.9* | . | . | +
CCOC(=O)Cc1c(C)nc2c(-c3cccc(Br)c3)cnn2c1C | -0.3 | -0.72 | . | i | .
SMILES | Insulin prom up | Dynein cargo inh | INS promoter inh | Autophagy HCS | Dynein inh conf
OCCC1CN(Cc2cccn2-c2cccnc2)CCN1C1CCCC1 (stereo not drawn) | -0.33 | 0.55 | . | . | .
CCCCCc1ccc(OCCCC[n+]2ccccc2)c(CCCCC)c1 | ? | 1.3 | -38 | i | .
CC(=O)OCCCNc1cc(SCc2ccco2)c2nonc2c1[N+](=O)[O-] | 0.8 | -5.5* | 37 | i | +
CCCCCCCC[n+]1c(C)n(-c2ccccc2)c2ccc(NC(C)=O)cc21 | -4.5 | -0.67 | . | i | .
C/C(CC(=O)Nc1cccnc1)=N\NC(=O)C(=O)NC(C)C | 0.25 | 0.0018 | . | . | .
Nc1ccc(O)cc1C(=O)OCC(=O)c1ccc(C2CCCCC2)cc1 | -0.52 | -3.5* | -21 | i | +
CCOC(=O)COc1ccc2ccccc2c1/C=C/[N+](=O)[O-] | 0.45 | -4.8* | 21 | i | +
CCN(CC(=O)Nc1ccc(N2CCOCC2)cc1)CC(=O)NC(C)(C)C | -0.26 | 0.62 | . | i | .
N=C1c2ccccc2CN1NC(=O)CC12CC3CC(CC(C3)C1)C2 | -0.03 | 0.4 | -14 | i | .
C#CCNC(=O)C1CCN(c2cc(C)nc(-c3ccccc3)n2)CC1 | 0.15 | -1.1 | . | i | .
Cc1nc(COC(=O)c2cc(O)c3ccccc3c2O)cs1 | 0.12 | -3.6* | . | i | i

Assay outcomes as filed in PubChem.
